In ChEMBL document CHEMBL4513216, “Probing the Open Global Health Chemical Diversity Library for Multistage-Active Starting Points for Next-Generation Antimalarials” (ACS Infect Dis, 2020):

Assay: Toxicity liver stage against HepG2, at 10uM
Assay type: cell-based
Design: test concentration 10 uM, cell line HepG2-A16-CD81EGFP
Conditions: human, HepG2-A16-CD81EGFP cells; read-out: INHIBITION
In short: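 Uninfected HepG2-A16-CD81EGFP cells, 3 × 10^3 per well, 1536-well, plated on prespotted compound at 10 μM final, parasite-free screening media added to match infected plates; puromycin 10 μM positive, DMSO 0.5% negative; run in parallel with 48 h PbLuc assay at 37 °C, 5% CO2; viability by CellTiter-Glo luminescence, normalized to controls.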

Row | Compound | cytotoxicity at 10 µM [%]
1 | COC(=O)C(c1cc(F)ccc1F)N(C)C(=O)c1cnc(C)cn1 (configuration not stated) | 0.111
2 | Cc1ccc2nc(C(=O)N3CC(n4nc(C)cc4C)C3)cn2c1 | 5.53
3 | COC(=O)c1ccc(OC)c(OC23CCCN(CC2)C3)c1 (configuration not stated) | -13.9
4 | COc1ccc(NC(=O)Cc2c(C)nc3c(c2C)c(=O)[nH]n3C)cn1 | 7.32
5 | COC[C@@]12CCC[C@@H]1CN(C(=O)Cc1ccco1)C2 | -102
6 | Cc1cncc(C2CCN(Cc3ccc(S(C)(=O)=O)cc3)CC2)n1 | -1.03
7 | Fc1cnc(N2CCO[C@H]3[C@H](OCCN4CCCC4)CC[C@@H]32)nc1 | 1.33
8 | CC(=O)c1ccc(N2CCC3(CCC(=O)N(CCCO)C3)CC2)nc1 | 4.81
9 | CC(C)c1nc(CN(C)C(=O)CNS(=O)(=O)c2cccs2)no1 | -16.8
10 | CN1CCC2(CCN(C(=O)c3ccccc3)CC2)C1 | -2.36
11 | COc1ccccc1CC1CCCN(C(=O)c2n[nH]c3c2CCC3)C1 (configuration not stated) | 13.3
12 | Cc1ccccc1CCNC(=O)CN1CCCC(Cn2cncn2)C1 (configuration not stated) | -5.04
13 | Cc1ccc(CN(Cc2ccccn2)C(=O)C2CCCCCN2C)s1 (configuration not stated) | -20.2
14 | Cn1cc(C2(C)CN(C(=O)COc3ccccc3F)CCO2)cn1 (configuration not stated) | 0.814
15 | O=C(Cc1ccsc1)N1CCC(c2noc(-c3cccnc3)n2)CC1 | -18.2
16 | Cc1nc(CN2C[C@@H]3CN(C(=O)CC(F)(F)F)C[C@@H]3C2=O)cs1 | -73.5
17 | Cn1cc(NCCOc2ccc(F)cc2)cn1 | -1.51
18 | N#Cc1ccc(CN2CCCC3(Cc4ccccc4CNC3=O)C2)cc1 (configuration not stated) | 11.8
19 | O=C(c1cnc(NCc2cccnc2)c(Cl)c1)N1CCCCC1 | 8.89
20 | CN(C)S(=O)(=O)N1CC[C@]2(C[C@H](OCc3ccncc3)CO2)C1 | 1.23
21 | CCOc1ccccc1C(CC(=O)O)NC(C)=O (configuration not stated) | -4.19

Row | Compound | cytotoxicity at 10 µM [%]
22 | O=C(CCCOCc1ccccc1)N1CCCC(c2ncc[nH]2)C1 (configuration not stated) | 8.54
23 | Cc1ccccc1S(=O)(=O)NC(=O)CSc1ccc2c(c1)OCCO2 | -1.85
24 | CN(CC(O)C(F)(F)F)C(=O)Nc1cccc(C(F)F)c1 (configuration not stated) | 5.46
25 | CCOc1ccc(C(=O)CCC(=O)N(C)Cc2cnccn2)cc1C | 1.39
26 | CC(=O)N(c1ccc(C)cc1)c1nc(CN2CCCC(C)C2)cs1 (configuration not stated) | -6.71
27 | COc1cccc(CC(=O)N2CCc3ncnc(C)c3CC2)c1 | -1.59
28 | COCc1ccccc1CNC(=O)CN1CCC2(CCOC2)C1 (configuration not stated) | -61
29 | O=C(NCCC1CCN(CC(F)(F)F)CC1)C1CCCOC1 (configuration not stated) | 1.51
30 | OCC1(NCc2cnc(-c3ccccn3)s2)CCOCC1 | 9.32
31 | O=C(c1cc2c(s1)CCCCC2)N1CCC(c2ncc[nH]2)CC1 | 15.7
32 | CNC(=O)NC(=O)CCSCc1cc(Cl)cc2cccnc12 | -8.06
33 | COC[C@H]1CC[C@H]2[C@H](CCN2C(=O)c2ccncc2F)O1 | -4.61
34 | CC(C)n1ccnc1CNC(=O)c1cccc(CCC(C)(C)O)c1 | -36.4
35 | CN(Cc1ccc(Cl)c(Cl)c1)C(=O)CNC(N)=O | -8.87
36 | COCCNC(=O)[C@]12COC[C@H]1CN(c1cc(OC)ncn1)C2 | 4.32
37 | CC(C)c1nnc2n1CCN(CC(=O)N1CCc3sccc3C1)C2 | -10.4
38 | COC(=O)NCC(=O)N1CCCC(c2ncc[nH]2)C1 (configuration not stated) | 2.42
39 | O=C(NC[C@H]1OC[C@@H](NCc2ccccn2)[C@@H]1O)c1ccc(F)cc1 | -2.65
40 | CN1CCN(Cc2cccnc2)C2(CCN(c3ncc(F)cn3)C2)C1=O (configuration not stated) | -6.49
41 | COc1cc(NC(=O)c2ccc(C)cc2C)c(C(=O)N(C)C)cc1OC | -0.414
42 | CC(O)(CNc1ccccn1)c1ccccc1 (configuration not stated) | -44.3

Row | Compound | cytotoxicity at 10 µM [%]
43 | CN(C)Cc1ccc(C(=O)N2CCCC(n3cccn3)C2)cc1 (configuration not stated) | -0.798
44 | Cc1cccc(C)c1-c1cc(NCCO)nc2[nH]ccc12 | 52.4
45 | c1ccc(OCCNC2CCN(c3ncccn3)CC2)cc1 | 1.85
46 | O=C(NCC1CC1)C1CCC2(CCN(C(=O)c3cnccn3)CC2)O1 (configuration not stated) | -9.28
47 | CN1CC2(CCN(C(=O)CCc3nc4cccnc4n3C)C2)OC1=O (configuration not stated) | 1.56
48 | Cc1cccc(CN2CCCC2c2cncc(Nc3nncs3)n2)c1 (configuration not stated) | -3.47
49 | CN(C)C(=O)COCC1CN(Cc2ccoc2)Cc2ncn(C)c21 (configuration not stated) | 5.99
50 | CC(O)CN1CC2(CCC1=O)CCN(C(=O)c1cnn(C)c1)CC2 (configuration not stated) | 3.74
51 | Cc1nc2[nH]cnc(Nc3cc(C)n(C)n3)c-2n1 | 6.69
52 | O=C(c1cnc2c(cnn2C2CCCC2)c1)N1CCCSCC1 | -9.3
53 | COc1cccc(N2CCN(Cc3cccc(CCN)c3)CC2=O)c1 | -1.42
54 | Cc1ccccc1CC(=O)N1CCOCC1c1c(C)n[nH]c1C (configuration not stated) | -5.6
55 | Cn1cccc1C(=O)NCc1cn2c(n1)CN(Cc1ccccn1)CC2 | -115
56 | NC(=O)NCC1CCCCN1C(=O)c1cccc(Cl)c1 (configuration not stated) | -7.6
57 | COc1ccc(CC2(CO)CCN(c3cc(N)ncn3)CC2)cc1 | -12.9
58 | CC(C)N(CCCNC(=O)C1CC1)S(C)(=O)=O | -5.55
59 | CCOC(=O)CCCc1ccc2c(c1)CC(=O)N2 | 1.23
60 | Cc1cc(C(=O)N2CCn3c(COCC4CCCC4)cnc3C2C)on1 (configuration not stated) | 3.18
61 | COc1ccc(-c2cc(C3CCNCC3)nc(C)n2)cc1 | 10.2
62 | COc1ccccc1-n1c(C)cc(CNC(=O)NC(C)C)c1C | 3.49
63 | COCCOC1CCN(C(=O)NCc2cc(C)oc2C)CC1 | -4.23

Row | Compound | cytotoxicity at 10 µM [%]
64 | CNc1cc(C2CN(C(=O)c3ccn(C)n3)CCO2)nc(C)n1 (configuration not stated) | 12.6
65 | Fc1cccc(Oc2ccc(CNCC3CNc4ccnn4C3)cn2)c1 (configuration not stated) | -7.16
66 | CN(C)c1nccnc1C1CCN(C2CCCCC2O)CC1 (configuration not stated) | 8.12
67 | CC(C)(C)OC(=O)NCC1CCN(C(=O)c2ccccc2O)CC1 | 8.53
68 | Cc1ccc2nc(CN3CCCC3c3cccnc3)cc(O)c2c1 (configuration not stated) | 3.16
69 | CSCC(CCO)NC(=O)Nc1ccc(C)cc1Br (configuration not stated) | -11.8
70 | Cc1n[nH]c(C2CN(C(=O)c3cnc[nH]3)CCO2)n1 (configuration not stated) | -0.265
71 | Cc1cc(C2CCCN(CC(=O)N3CCc4ccccc43)C2)n[nH]1 (configuration not stated) | 2.01
72 | CC(Nc1ccc(CC(=O)N(C)C)cc1)C(=O)N(C)CCC#N (configuration not stated) | 1.42
73 | CN(C)c1cncc(C2CCN(C(=O)CO)CC2)n1 | -1.37
74 | Cc1cc(C)n(CC2CN(CCOc3ccc(C#N)cc3)CCO2)n1 (configuration not stated) | -6.31
75 | O=C(NCCNc1ncccn1)C1CC(=O)N(Cc2ccccn2)C1 (configuration not stated) | -10.4
76 | CN1CC(c2ccccc2)CC12CCN(C(=O)c1cccnc1)CC2 (configuration not stated) | 10.2
77 | O=C(c1coc(COc2ccccc2F)n1)N1CCC[C@H]1CO | 0.835
78 | COc1cccc(CCNC(=O)CN2CCCC2c2noc(C)n2)c1 (configuration not stated) | -0.489
79 | O=C(O)c1c(Cl)ncn1-c1cccc2ccccc12 | 1.76
80 | COC(=O)N1CC[C@@]2(C1)[C@H](OC)CN(c1ccccc1)S2(=O)=O | 5.78
81 | O=S(=O)(NCCCN1CCCC1)c1cc(F)cc(F)c1 | 8.84
82 | O=C(NC1CC1)[C@H]1CC[C@@H]2[C@@H](CCN2c2ncc(F)cn2)O1 | -1.65
